TRPC6 act: activates the mouse TRPC6 cation channel; Q61143; HEK293-TRPC6 membrane potential dye fluorescence; stronger effect = higher value; B-score at 10 µM; 310,000 tested, 0.13% active; AID 2550;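 active = B-score of the integrated fluorescence ratio above library mean plus 3 SD, and starting fluorescence ratio within library mean plus 5 SD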;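 also: higher score means more depolarization so channel activation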
TRPC4 block: inhibitors of mouse TRPC4 channel; Q9QUQ5; HEK293 TRPC4beta/mu-opioid, DAMGO-evoked Fluo4 calcium flux; stronger effect = lower value; B-score at 10 µM; 300,000 tested, 0.39% active; AID 2247;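 active = B-score over 3 SD under the library average, no early fluorescence shift, positive overall ratio signal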
Target sequence (Q9QUQ5 whole entry, looked up): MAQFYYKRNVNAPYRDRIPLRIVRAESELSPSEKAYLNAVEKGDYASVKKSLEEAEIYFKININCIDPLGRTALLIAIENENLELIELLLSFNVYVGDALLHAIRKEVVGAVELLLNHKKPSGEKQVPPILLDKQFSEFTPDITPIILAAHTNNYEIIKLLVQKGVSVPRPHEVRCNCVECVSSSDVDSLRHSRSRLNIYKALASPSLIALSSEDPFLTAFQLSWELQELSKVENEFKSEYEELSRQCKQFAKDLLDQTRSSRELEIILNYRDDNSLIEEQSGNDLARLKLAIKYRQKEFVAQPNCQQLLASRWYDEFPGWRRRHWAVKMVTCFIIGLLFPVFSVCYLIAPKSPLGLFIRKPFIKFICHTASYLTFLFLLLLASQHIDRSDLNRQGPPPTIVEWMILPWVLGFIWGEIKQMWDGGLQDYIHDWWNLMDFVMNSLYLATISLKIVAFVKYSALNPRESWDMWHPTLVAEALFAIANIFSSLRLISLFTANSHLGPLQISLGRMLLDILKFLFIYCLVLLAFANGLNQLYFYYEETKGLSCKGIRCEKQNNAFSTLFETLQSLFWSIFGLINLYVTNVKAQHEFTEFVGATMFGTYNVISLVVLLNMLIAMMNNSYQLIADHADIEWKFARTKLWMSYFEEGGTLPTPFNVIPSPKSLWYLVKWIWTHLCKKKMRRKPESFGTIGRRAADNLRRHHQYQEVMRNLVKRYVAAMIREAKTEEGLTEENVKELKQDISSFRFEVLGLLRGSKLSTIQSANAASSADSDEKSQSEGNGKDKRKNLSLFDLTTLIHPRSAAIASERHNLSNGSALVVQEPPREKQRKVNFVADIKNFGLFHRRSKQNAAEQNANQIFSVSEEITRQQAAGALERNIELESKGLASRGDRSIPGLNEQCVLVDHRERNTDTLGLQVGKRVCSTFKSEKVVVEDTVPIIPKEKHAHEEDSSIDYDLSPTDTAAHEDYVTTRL
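Material: HEK293 cells with stable TRPC4beta plus mu-opioid receptor expression / Probe or stimulus: DAMGO in two steps, submaximal then maximal / Compound: single concentration per test compound / Technique: kinetic Fluo4 fluorescence imaging of calcium influx / Read-out: per-well B score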
DSG3 Ab inh: inhibitors of pemphigus antibody binding to human desmoglein-3; 310,000 tested, 0.48% active; binding (percent of control), % at 10 µM; AID 588358; P32926; DSG3-coupled beads, scFv-anti-DSG3-GFP binding, flow cytometry; stronger effect = lower value;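 active = binding more than 3 SD below its plate's average and above zero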;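 also: hits lower antibody fragment binding to DSG3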
TRPC6 inhibitor: inhibitors of mouse TRPC6 channel; Q61143; HEK293-TRPC6, membrane potential dye, ACh-evoked depolarization; stronger effect = lower value; B-score at 10 µM; 310,000 tested, 1.1% active; AID 2553;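 active = B-score under library mean minus 3 SD, initial fluorescence not abnormally high, positive integrated signal ratio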;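 also: B-score derived from integrated fluorescence ratio over the kinetic read; more negative B-score means stronger inhibition of depolarization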
TRPC4 potent: allosterically enhances the mouse TRPC4 cation channel; 310,000 tested, 0.42% active; Q9QUQ5; HEK293 TRPC4beta/mu-opioid, DAMGO EC20, Fluo-4 Ca2+ flux; stronger effect = higher value; B-score at 10 µM; AID 2227;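 active = B-score of calcium response area above 5 SD of library B-scores, with initial fluorescence ratio within 5 SD of library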;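 also: B-score of integrated fluorescence ratio over time as area under calcium response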
TRPC4 agonist: activators of mouse TRPC4 channel; Q9QUQ5; HEK293 TRPC4beta/mu-opioid, Fluo4 calcium fluorescence; stronger effect = higher value; B-score at 10 µM; 310,000 tested, 0.49% active; AID 2237;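 active = B-score above 5 SD of library B-scores, and initial fluorescence ratio not above library mean plus 5 SD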;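 also: positive B-score marks a calcium rise read as TRPC4 activation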
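Assay system – TRPC4beta and mu-opioid receptor HEK293 stable cells · Measured by – Fluo4 fluorescence, kinetic · Schedule – dye loading 45 min room temperature, 110 s kinetic read · Read-out – B-scored integrated calcium fluorescence ratio · Controls – buffer and maximal DAMGO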
TRPC4 spec 2: second selectivity test of TRPC6 inhibitors: effect on mouse TRPC4; shares compounds with TRPC6 inhibitor; HEK293 TRPC4/MOR, membrane potential dye fluorescence; channel activated by saturating DAMGO dose; inhibition, % at 10 µM; 920 tested, 42% active;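 active = compounds whose fluorescence signal differed from control wells by over 3 SD, either direction, in both duplicate plates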
TRPC4 spec: selectivity of TRPC6 inhibitors: effect on mouse TRPC4; shares compounds with TRPC6 inhibitor; HEK293 TRPC4/mu-opioid, membrane potential fluorescence; activity change, negative = inhibition, % at 10 µM; 920 tested, 61% active; AID 2777;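 active = rise or fall in signal beyond 3 SD of buffer-only wells in both replicate plates, either sign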;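 also: integrated kinetic ratio of fluorescence range over baseline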
HEK293 MPD ctr 2-1: second check of TRPC6 inhibitor effects in parental HEK293 cells. shares compounds with TRPC6 inhibitor. parental HEK293 membrane potential dye fluorescence; maximal acetylcholine challenge after compound addition. signal change vs control, % at 10 µM. 920 tested, 31% active. AID 2779;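 active = membrane potential signal moving either way by over 3 SD of the maximum-effect control, in both duplicate plates, meaning non-specific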
HEK293 MPD ctr-1: counter-screen for TRPC6 inhibitors: effect in parental HEK293 cells; 920 tested, 60% active; membrane potential signal change, % at 10 µM; shares compounds with TRPC6 inhibitor; parental HEK293 membrane potential dye fluorescence;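 active = membrane potential signal shifting up or down by more than 3 SD of buffer-only wells, on both duplicate plates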
HEK293 MPD ctr-2: counter-screen for TRPC6 modulators: effect in parental HEK293 cells. membrane potential dye fluorescence. 2,400 tested, 51% active. membrane potential signal change, % at 10 µM. shares compounds with TRPC6 inhibitor;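 active = membrane potential signal moves up or down beyond 5 SD from buffer-only wells, on both duplicate plates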
HEK293 MPD ctr 2-2: parental HEK293 nonspecific activity of TRPC6 modulators, second screen; membrane potential dye fluorescence; after compound, maximal acetylcholine stimulation; shares compounds with TRPC6 inhibitor; inhibition, % at 10 µM; AID 488926; 2,400 tested, 14% active;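 active = membrane potential signal drops by more than 5 SD from the mean control signal, in both duplicate plates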;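 also: plate controls were acetylcholine ECmax control wells for no effect and buffer only wells for full effect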
TRPC4 ctr mod: mouse TRPC4 off-target activity of TRPC6 modulators; shares compounds with TRPC6 inhibitor; 2,400 tested, 69% active; percent change from control (negative = decrease, positive = increase), % at 10 µM; HEK293 TRPC4/mu-opioid, membrane potential fluorescence;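 active = membrane potential signal moved up or down beyond 5 SD of buffer control wells, in both duplicate plates, actives on both sides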;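 also: plate controls were assay buffer wells for no effect and DAMGO maximal-effect wells for full effect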
TRPC4/MOR inh 2: mouse TRPC4 off-target activity of TRPC6 modulators, second screen | 2,400 tested, 55% active | shares compounds with TRPC6 inhibitor | inhibition, % at 10 µM | HEK293 TRPC4/mu-opioid, membrane potential dye fluorescence; stimulated with maximal-effect DAMGO;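 active = drop in membrane potential signal beyond 5 SD of the control wells in both duplicate plates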;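 also: TRPC4 counter screen for TRPC6 hits run under conditions tuned for TRPC6 not TRPC4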
TRPC6 inh conf: confirmation of mouse TRPC6 inhibitors | inhibition, % at 10 µM | shares compounds with TRPC6 inhibitor | 3,300 tested, 43% active | HEK293-TRPC6, membrane potential dye, ACh-evoked depolarization | AID 488960;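 active = fluorescence ratio falls more than 5 SD below the full-stimulation control mean, in both duplicate runs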;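 also: integrated fluorescence ratio of peak minus minimum over baseline after agonist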
TRPC6 act confirm: confirmation of mouse TRPC6 activators | shares compounds with TRPC6 inhibitor | HEK293-TRPC6 membrane potential dye fluorescence, FDSS | activation, % at 10 µM | 2,800 tested, 11% active | AID 488961;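 active = ratio signal rise beyond 5 SD above unstimulated control wells' mean, seen in both duplicate runs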;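 also: plate controls were buffer EC0 wells for no effect and acetylcholine ECmax response for full effect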
* = called active by the depositor; i = inactive; . = no result shown; + = active, no number. A selection: hits, their analogues and other compounds. The true share with any hit is near 2.5%.

SMILES	TRPC6 act	TRPC4 block	DSG3 Ab inh	TRPC6 inhibitor	TRPC4 potent	TRPC4 agonist	TRPC4 spec 2	TRPC4 spec	HEK293 MPD ctr 2-1	HEK293 MPD ctr-1	HEK293 MPD ctr-2	HEK293 MPD ctr 2-2	TRPC4 ctr mod	TRPC4/MOR inh 2	TRPC6 inh conf	TRPC6 act confirm
CCCCC1(CC)COP(=O)(OCC(Cl)(Cl)Cl)OC1 (stereo not drawn)	.	.	102	.	.	.	.	.	.	.	.	.	.	.	.	.
CCCN1CCc2cccc3c2[C@H]1Cc1ccc(O)c(O)c1-3	i	i	.	-5.6*	i	i	.	.	.	.	i	i	i	37%*	i	i
O=C(/C=C/c1c[nH]c2ccccc12)c1c(O)n(CCc2ccccc2)c(=O)[nH]c1=O	144*	i	141	i	i	i	.	.	.	.	+	i	392%*	i	i	390%*
CC[N+](C)(CC)CCCOC(=O)C(O)(c1ccccc1)C1CCCCC1 (stereo not drawn)	i	i	114	-8.1*	i	i	i	i	i	i	.	.	.	.	i	i
C[N+]1(C)CCC(OC(=O)C(c2ccccc2)c2ccccc2)CC1	i	i	.	-7.3*	i	i	i	i	-18%*	i	.	.	.	.	91%*	i
c1ccc(CNc2c3c(nc4ccccc24)CCC3)cc1	i	i	116	-5.8*	i	i	.	.	.	.	i	i	i	52%*	i	i
C[N+]1(C)[C@@H]2CC[C@H]1CC(OC(=O)[C@@H](CO)c1ccccc1)C2 (stereo partly drawn)	i	i	89	-7.7*	i	i	i	i	-38%*	i	.	.	.	.	96%*	i
O=[N+]([O-])c1ccc(N2CCCC2)c(F)c1Br	i	i	95	i	i	i	.	.	.	.	.	.	.	.	.	.
Cc1ccsc1C(=O)C1CCCN(CCO)C1 (stereo not drawn)	i	i	103	i	i	i	.	.	.	.	.	.	.	.	.	.
O=C(NC1CN2CCC1CC2)c1cc(Cl)c([N+](=O)[O-])c2nc[nH]c12 (stereo not drawn)	i	i	86	-5.9*	i	i	.	.	.	.	-218%*	i	-33%*	i	i	i
CCOC(C(=O)OCCC[N+](C)(CC)CC)(c1ccccc1)c1ccccc1	i	i	102	i	i	i	.	.	.	.	.	.	.	.	.	.
COc1ccc(OC)c(-n2c(O)c(C=Nc3c(C)n(C)n(-c4ccccc4)c3=O)c(=O)[nH]c2=S)c1	i	i	106	i	i	i	.	.	.	.	.	.	.	.	.	.
COc1ccc(/C=N\N=C(N)N)cc1	i	i	103	i	i	i	.	.	.	.	.	.	.	.	.	.
CCOC(=O)C1(c2ccccc2)CCN(CCC(=O)Nc2cccc(Br)c2)CC1	.	.	95	.	.	.	.	.	.	.	.	.	.	.	.	.
Nc1c2c(nc3sc4c(c13)CCCC4)CCCC2	i	i	92	-5.9*	i	i	.	.	.	.	i	i	-8.0%*	62%*	i	i
CCN(CC)CCCOC(=O)C(OC)(c1ccccc1)c1ccccc1	i	i	122	-6.4*	i	i	.	.	.	.	153%*	78%*	34%*	i	61%*	.
Cc1ccccc1CCNCc1cc2cccc(C)c2[nH]c1=O	i	i	103	-11*	i	i	16%*	i	i	0.1%*	.	.	.	.	94%*	i
O=C(CCN1CCCCC1)Nc1ccc(Cl)cc1C(=O)c1ccccc1	i	i	103	i	i	i	.	.	.	.	.	.	.	.	.	.
CCOC(=O)C1(c2ccccc2)CCN(CCC(=O)Nc2ccc(C(=O)OC)cc2)CC1	.	.	96	.	.	.	.	.	.	.	.	.	.	.	.	.
COc1ccc(-[n+]2c(-c3ccccc3)cc(-c3ccc(C)cc3)cc2-c2ccccc2)cc1	i	i	117	-9.1*	i	i	i	17%*	i	18%*	.	.	.	.	70%*	.
CN1C(=O)/C(=C/c2ccc(N3CCCCCC3)o2)C(=O)NC1=S	19*	i	129	i	i	i	.	.	.	.	472%*	i	50%*	i	i	93%*
C#CC[N+]1(C)[C@@H]2CC[C@H]1CC(OC(=O)C(CO)c1ccccc1)C2 (stereo partly drawn)	i	i	91	-11*	i	i	i	i	-21%*	i	.	.	.	.	94%*	i
Cn1cc(C(=O)OCC(=O)Nc2ccccc2)c2ccccc21	.	.	105	.	.	.	.	.	.	.	.	.	.	.	.	.
CC(C)Cc1nc(N2CCNCC2)c(C#N)c2c1CCC2	i	i	116	-10*	i	i	34%*	6.0%*	i	14%*	.	.	.	.	72%*	i
COc1ccccc1CCNC1CCC(C(C)(C)C)CC1 (stereo not drawn)	18*	i	97	-14*	i	i	.	.	.	.	673%*	105%*	156%*	82%*	98%*	178%*

Screening results as filed in PubChem BioAssay.
